Reference: ChEMBL document CHEMBL2062453, “Lead optimization through VLAK protocol: new annelated pyrrolo-pyrimidine derivatives as antitumor agents” (2012)

Legend:
Type in all cases: functional
[1] = tested on: MCF7; experiment: Cytotoxicity against human MCF7 cells assessed as cell growth at 10 uM after 48 hrs by SRB assay relative to control; conditions: MCF7, 48 h, read-out: Activity
How it was run: (§1)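 NCI primary screen of about 60 human tumour lines. Cells inoculated and preincubated, then a single test concentration added and cultures incubated 48 h. Result given as percent growth (G%) of treated versus untreated control cells.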

[2] = tested on: UACC-257; experiment: Cytotoxicity against human UACC257 cells assessed as cell growth at 10 uM after 48 hrs by SRB assay relative to control; conditions: UACC-257, 48 h, read-out: Activity
How it was run: (§2)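 NCI single-dose primary screen across about 60 human tumour lines. Each line was inoculated and preincubated on microtiter plates, then exposed to one concentration of agent for 48 h. Growth is reported as percent growth (G%) of treated cells versus untreated control cells.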

[3] = tested on: HT-29; experiment: Cytotoxicity against human HT-29 cells assessed as cell growth at 10 uM after 48 hrs by SRB assay relative to control; conditions: HT-29, 48 h, read-out: Activity; how it was run: as §1
[4] = tested on: RPMI-8226; experiment: Cytotoxicity against human RPMI8226 cells assessed as cell growth at 10 uM after 48 hrs by SRB assay relative to control; conditions: RPMI-8226, 48 h, read-out: Activity
[5] = tested on: NCI-H522; experiment: Cytotoxicity against human NCI-H522 cells assessed as cell growth at 10 uM after 48 hrs by SRB assay relative to control; conditions: NCI-H522, 48 h, read-out: Activity
[6] = tested on: A498; experiment: Cytotoxicity against human A498 cells assessed as cell growth at 10 uM after 48 hrs by SRB assay relative to control; conditions: A498, 48 h, read-out: Activity; how it was run: as §1
[7] = tested on: CAKI-1; experiment: Cytotoxicity against human Caki1 cells assessed as cell growth at 10 uM after 48 hrs by SRB assay relative to control; conditions: CAKI-1, 48 h, read-out: Activity; how it was run: as §1
[8] = tested on: NCI-H460; experiment: Cytotoxicity against human NCI-H460 cells assessed as cell growth at 10 uM after 48 hrs by SRB assay relative to control; conditions: NCI-H460, 48 h, read-out: Activity
[9] = tested on: IGROV-1; experiment: Cytotoxicity against human IGROV1 cells assessed as cell growth at 10 uM after 48 hrs by SRB assay relative to control; conditions: IGROV-1, 48 h, read-out: Activity; how it was run: as §1
[10] = tested on: DU-145; experiment: Cytotoxicity against human DU145 cells assessed as cell growth at 10 uM after 48 hrs by SRB assay relative to control; conditions: DU-145, 48 h, read-out: Activity; how it was run: as §1
[11] = tested on: MOLT-4; experiment: Cytotoxicity against human MOLT4 cells assessed as cell growth at 10 uM after 48 hrs by SRB assay relative to control; conditions: MOLT-4, 48 h, read-out: Activity
[12] = tested on: HCT-15; experiment: Cytotoxicity against human HCT15 cells assessed as cell growth at 10 uM after 48 hrs by SRB assay relative to control; conditions: HCT-15, 48 h, read-out: Activity; how it was run: as §1
[13] = tested on: KM12; experiment: Cytotoxicity against human KM12 cells assessed as cell growth at 10 uM after 48 hrs by SRB assay relative to control; conditions: KM12, 48 h, read-out: Activity; how it was run: as §1
[14] = tested on: OVCAR-3; experiment: Cytotoxicity against human OVCAR3 cells assessed as cell growth at 10 uM after 48 hrs by SRB assay relative to control; conditions: OVCAR-3, 48 h, read-out: Activity
[15] = tested on: SW-620; experiment: Cytotoxicity against human SW620 cells assessed as cell growth at 10 uM after 48 hrs by SRB assay relative to control; conditions: SW-620, 48 h, read-out: Activity; how it was run: as §2
[16] = tested on: SK-MEL-5; experiment: Cytotoxicity against human SK-MEL-5 cells assessed as cell growth at 10 uM after 48 hrs by SRB assay relative to control; conditions: SK-MEL-5, 48 h, read-out: Activity
[17] = tested on: HOP-92; experiment: Cytotoxicity against human HOP92 cells assessed as cell growth at 10 uM after 48 hrs by SRB assay relative to control; conditions: HOP-92, 48 h, read-out: Activity; how it was run: as §1
[18] = tested on: T47D; experiment: Cytotoxicity against human T47D cells assessed as cell growth at 10 uM after 48 hrs by SRB assay relative to control; conditions: read-out: Activity; how it was run: as §2
[19] = tested on: Malme-3M; experiment: Cytotoxicity against human MALME-3M cells assessed as cell growth at 10 uM after 48 hrs by SRB assay relative to control; conditions: read-out: Activity; how it was run: as §1
[20] = tested on: NCI-H226; experiment: Cytotoxicity against human NCI-H226 cells assessed as cell growth at 10 uM after 48 hrs by SRB assay relative to control; conditions: NCI-H226, 48 h, read-out: Activity
[21] = tested on: SK-OV-3; experiment: Cytotoxicity against human SKOV3 cells assessed as cell growth at 10 uM after 48 hrs by SRB assay relative to control; conditions: SK-OV-3, 48 h, read-out: Activity
[22] = tested on: HOP-62; experiment: Cytotoxicity against human HOP62 cells assessed as cell growth at 10 uM after 48 hrs by SRB assay relative to control; conditions: HOP-62, 48 h, read-out: Activity; how it was run: as §1
[23] = tested on: U-251; experiment: Cytotoxicity against human U251 cells assessed as cell growth at 10 uM after 48 hrs by SRB assay relative to control; conditions: U-251, 48 h, read-out: Activity; how it was run: as §2
[24] = tested on: EKVX; experiment: Cytotoxicity against human EKVX cells assessed as cell growth at 10 uM after 48 hrs by SRB assay relative to control; conditions: read-out: Activity; how it was run: as §1
[25] = tested on: NCI-H322M; experiment: Cytotoxicity against human NCI-H322M cells assessed as cell growth at 10 uM after 48 hrs by SRB assay relative to control; conditions: read-out: Activity
[26] = tested on: HCT-116; experiment: Cytotoxicity against human HCT116 cells assessed as cell growth at 10 uM after 48 hrs by SRB assay relative to control; conditions: HCT-116, 48 h, read-out: Activity; how it was run: as §1
[27] = tested on: Hs-578T; experiment: Cytotoxicity against human Hs578T cells assessed as cell growth at 10 uM after 48 hrs by SRB assay relative to control; conditions: read-out: Activity; how it was run: as §1

SMILES | growth at 10 µM [1] [%] | growth at 10 µM [2] [%] | growth at 10 µM [3] [%] | growth at 10 µM [4] [%] | growth at 10 µM [5] [%] | growth at 10 µM [6] [%] | growth at 10 µM [7] [%] | growth at 10 µM [8] [%] | growth at 10 µM [9] [%] | growth at 10 µM [10] [%] | growth at 10 µM [11] [%] | growth at 10 µM [12] [%] | growth at 10 µM [13] [%] | growth at 10 µM [14] [%] | growth at 10 µM [15] [%] | growth at 10 µM [16] [%] | growth at 10 µM [17] [%] | growth at 10 µM [18] [%] | growth at 10 µM [19] [%] | growth at 10 µM [20] [%] | also measured
COC(=O)C(Cc1cnc[nH]1)NC(=O)CCCn1c(C)c(C)c2c1N=C(SC)N1CC(=O)N=C21 (stereo unspecified) | 92 | 107 | 96 | 100 | 90 | 101 | 102 | 99 | 95 | 113 | 98 | 105 | 106 | 121 | 98 | 98 | 92 | 104 | 108 | 111 | growth at 10 µM [21]: 125%; growth at 10 µM [22]: 103%; growth at 10 µM [23]: 96%; growth at 10 µM [24]: 95%; growth at 10 µM [25]: 105%; growth at 10 µM [26]: 100%; growth at 10 µM [27]: 107%
CSC1=Nc2c(c(C)c(-c3ccccc3)n2CCCC(=O)O)C2=NC(=O)CN12 | 94 | 99 | 97 | 88 | 84 | 109 | 70 | 102 | 88 | 116 | 87 | 95 | 100 | 109 | 94 | 97 | 95 | 106 | 133 | 107 | growth at 10 µM [21]: 114%; growth at 10 µM [22]: 88%; growth at 10 µM [23]: 90%; growth at 10 µM [24]: 95%; growth at 10 µM [25]: 131%; growth at 10 µM [26]: 96%; growth at 10 µM [27]: 106%
CCOC(=O)CCCn1c(C)c(C)c2c1N=C(SC)N1CC(=O)N=C21 | 96 | 111 | 109 | 95 | 97 | 115 | 108 | 110 | 98 | 149 | 98 | 108 | 154 | 162 | 110 | 100 | 89 | 95 | 119 | 113 | growth at 10 µM [21]: 127%; growth at 10 µM [22]: 112%; growth at 10 µM [23]: 105%; growth at 10 µM [24]: 104%; growth at 10 µM [25]: 111%; growth at 10 µM [26]: 111%; growth at 10 µM [27]: 120%
